In PubChem BioAssay AID504509 (Southern Research Specialized Biocontainment Screening …, 2011):
Calls of active or inactive are those of the source.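 The calls were made as follows: active = cell viability under 70% at any tested concentration, a measure not printed in our tables; inactive = the rest.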

These compounds were tested on HEp-2 viability, luminescence, cytotoxicity counter-screen (assay: host cell viability for RSV antiviral hits – HEp-2 cells, synthesized compounds, set 6, cytotoxicity control for RSV inhibitor project, dose response (AID 504509)).
How it was run: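 Test system: uninfected HEp-2 human cells, cytotoxicity counter-screen; quantity: 10,595 HEp-2 cells per well; timing: compound exposure of 6 days at 37 °C; measured by: CellTiter-Glo luminescence reporting cellular ATP; read-out basis: CC50 from % viability versus untreated-cell median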

Compound | CC50
Cc1ccc(C(F)(F)F)cc1NC(=O)[C@@H]1CCCN1S(=O)(=O)c1cccc2cccnc12 | 6.92 µM
Cc1ccc(Cl)cc1NC(=O)[C@@H]1CCCN1S(=O)(=O)c1cccc2cccnc12 | 9.59 µM
COCCNC(=O)c1ccc(Cn2c(=O)c3ccccc3n(Cc3ccc(C)cc3)c2=O)cc1 | > 50 µM (inactive)
COc1ccccc1CNC(=O)C1CCN(S(=O)(=O)c2cccc3nonc23)CC1 | > 50 µM (inactive)
Cc1ccc(C(C)(C)C)cc1NC(=O)[C@@H]1CCCN1S(=O)(=O)c1cccc2cccnc12 | 7.18 µM
COc1ccccc1CNC(=O)C1CCN(Cc2cccc3nonc23)CC1 | > 50 µM (inactive)
COc1ccccc1CNC(=O)C1CCN(S(=O)(=O)c2ccccc2)CC1 | > 50 µM (inactive)
COc1ccccc1CNC(=O)[C@@H]1CCCN1S(=O)(=O)c1cccc2cccnc12 | > 50 µM (inactive)
Cc1ccc(C(C)C)cc1NC(=O)[C@@H]1CCCN1S(=O)(=O)c1cccc2cccnc12 | 8.26 µM
COc1cccc(CNC(=O)C2CCN(S(=O)(=O)c3cccc4nonc34)CC2)c1 | > 50 µM (inactive)
O=C(O)C1CC=CCC1C(=O)Nc1ccc(S(=O)(=O)N2CCCc3ccccc32)cc1 (configuration not stated) | 33 µM
COc1ccccc1CNC(=O)C1CCN(S(=O)(=O)c2cccc3cccnc23)CC1 | > 50 µM (inactive)
Cc1ccc(Cl)c(NC(=O)[C@@H]2CCCN2S(=O)(=O)c2cccc3cccnc23)c1 | 9.83 µM
Cc1ccc(C)c(NC(=O)[C@@H]2CCCN2S(=O)(=O)c2cccc3cccnc23)c1 | 50.4 µM
COCCCNC(=O)c1ccc(Cn2c(=O)c3ccccc3n(Cc3ccccc3)c2=O)cc1 | > 50 µM (inactive)
Cc1cccc(C)c1NC(=O)[C@@H]1CCCN1S(=O)(=O)c1cccc2cccnc12 | > 50 µM (inactive)
COc1ccccc1NCC(=O)Nc1cc(S(=O)(=O)N2CCOCC2)ccc1N1CCOCC1 | > 50 µM (inactive)
